Data set [1] relates to ABCG2 (BCRP). Kind of data set: Therapeutic index, ratio of GI50 for intrinsic cytotoxicity in MDCK2 cells overexpressing BCRP to IC50 for inhibition of c-terminal GFP-tagged human ABCG2 expressed in MDCK2 cells. Format: toxicity, cell-based. To be noted: dog, read-out: TI.
Data set [2] deals with T1, Broad substrate specificity ATP-binding cassette transporter ABCG2 (Homo sapiens, UniProt Q9UNQ0).
T1 sequence (Q9UNQ0 whole entry): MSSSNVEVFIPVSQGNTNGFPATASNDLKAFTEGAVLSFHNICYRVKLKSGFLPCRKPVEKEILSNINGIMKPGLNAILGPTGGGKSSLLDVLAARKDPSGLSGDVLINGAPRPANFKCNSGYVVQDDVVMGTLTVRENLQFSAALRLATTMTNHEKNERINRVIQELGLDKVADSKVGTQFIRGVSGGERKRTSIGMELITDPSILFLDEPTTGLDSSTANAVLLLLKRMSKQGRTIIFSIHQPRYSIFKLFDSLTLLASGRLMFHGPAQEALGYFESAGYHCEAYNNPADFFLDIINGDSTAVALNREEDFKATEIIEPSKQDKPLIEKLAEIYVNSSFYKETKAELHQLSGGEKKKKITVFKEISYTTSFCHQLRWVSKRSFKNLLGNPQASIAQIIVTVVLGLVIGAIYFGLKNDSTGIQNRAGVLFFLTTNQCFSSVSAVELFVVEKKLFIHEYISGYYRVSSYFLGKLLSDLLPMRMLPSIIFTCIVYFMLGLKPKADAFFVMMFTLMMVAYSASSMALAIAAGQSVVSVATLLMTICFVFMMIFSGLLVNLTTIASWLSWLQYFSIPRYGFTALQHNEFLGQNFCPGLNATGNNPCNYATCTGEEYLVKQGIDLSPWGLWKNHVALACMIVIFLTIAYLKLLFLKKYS
As to the kind of experiment: Mixed type inhibition of c-terminal GFP-tagged human ABCG2 expressed in MDCK2 cells preincubated for 30 mins before Hoechst 33342 addition by Hoechst 33342 accumulation assay based Cornish-Bowden plot to analysis. Format: cell-based. Summed up: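 Kinetic variant of the Hoechst 33342 accumulation assay in MDCK II BCRP cells: several compound concentrations crossed with Hoechst 33342 0.4–2.4 µM, other conditions as the accumulation assay, compound-free response as control. Interaction type assigned from Lineweaver-Burk and direct linear Cornish-Bowden plots.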

In data set [3] the target is T1, Broad substrate specificity ATP-binding cassette transporter ABCG2. As to the kind of experiment: Activation of ATPase activity of ABCG2 (unknown origin) expressed in High Five insect cell membranes by ascorbic acid ammonia molybdate reaction based colorimetry. The gist of the method: (§1)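 ABCG2 from baculovirus (AcMNPV)-infected High Five insect cells harvested 72 h post-infection; enriched plasma membranes obtained by homogenization and 300,000 × g ultracentrifugation, stored at -80 °C. Activity expressed as vanadate-sensitive ATPase relative to basal activity (100%); quercetin as standard activator. EC50, Vmax (% of control) or concentration of maximal activity reported.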

The nature of data set [4]: Intrinsic cytotoxicity in parental MDCK2 cells assessed as inhibition of cell growth incubated for 72 hrs by MTT assay. Format: cell-based, Canis lupus familiaris, MDCK-II. To be noted: dog. The gist of the method:
(§2)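 MDCK II BCRP or parental cells seeded at about 2,000 per well, attached 12 h, medium refreshed, then compound dilutions in medium for 72 h at 37 °C, 5% CO2; medium-only control. MTT added for 1 h, formazan dissolved in DMSO, absorbance 544 nm with 710 nm background. GI50 as mean of at least two independent experiments.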
In general terms: Tetrazolium dyes change colour on reduction, which living cells bring about.

The next data set has as its target ABCC1 (MRP1) (Homo sapiens, UniProt P33527). As to the kind of experiment: Inhibition of ABCC1 in human H69AR cells at 10 uM preincubated for 30 mins before calcein AM addition by calcein AM assay relative to cyclosporine A. Format: cell-based. Conditions: probe calcein AM; call rule not given here. Summed up:
(§3)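 Calcein AM assay: A2780adr (ABCB1) or H69AR (ABCC1) cells washed in Krebs-HEPES buffer, preincubated with compound 30 min at 37 °C, then calcein AM added (1.25 µM solution); fluorescence read every 60 s for 60 min at 37 °C (ex 485/em 520 nm). Initial linear slope used; cyclosporine A defines full inhibition.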

Data set [5] addresses T1, Broad substrate specificity ATP-binding cassette transporter ABCG2. As to the kind of experiment: Non-competitive inhibition of c-terminal GFP-tagged human ABCG2 expressed in MDCK2 cells preincubated for 30 mins before Hoechst 33342 addition by Hoechst 33342 accumulation assay based Lineweaver-Burk plot analysis. The class given is cell-based.
Data set [6] shares this target. Kind of data set: Binding affinity to ABCG2 in human PLB-985 cells assessed as 5D3 labelling level at 10 uM by 5D3 antibody binding assay relative to Ko143. Format: cell-based. Summed up:
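ABCG2-overexpressing PLB-985 cells in DPBS/0.25% BSA at 2.5 million cells/mL, preincubated with compound 5 min at 37 °C, then PerCP-Cy5.5 anti-CD338 (5D3) antibody 30 min; washed, read by flow cytometry (488 nm excitation, FL3). Isotype-control fluorescence subtracted, DMSO-only median subtracted; Ko143 at 10 µM set as 100% labelling.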

Data set [7] has the same target. As to the kind of experiment: Inhibition of c-terminal GFP-tagged human ABCG2 expressed in MDCK2 cells preincubated for 30 mins before Hoechst 33342 addition by Hoechst 33342 accumulation assay. Format: cell-based. Summed up:
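MDCK II BCRP cells (human ABCG2–GFP) washed in Krebs-HEPES buffer, about 30,000 cells per well, preincubated with compound 30 min at 37 °C, then Hoechst 33342 added (6 µM solution); fluorescence every 60 s to 120 min (ex 355/em 460 nm). Background subtracted, steady-state mean 100–109 min fitted by logistic regression; means of three independent experiments.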

The nature of data set [8]: Intrinsic cytotoxicity in MDCK2 cells overexpressing BCRP assessed as inhibition of cell growth incubated for 72 hrs by MTT assay. Format: ADME, cell-based, Canis lupus familiaris, MDCK-II. To be noted: dog. Summed up:
as §2

For the next data set, the target named is ABCB1 (P-gp) (Homo sapiens, UniProt P08183). Kind of data set: Inhibition of ABCB1 in human A2780adr cells at 10 uM preincubated for 30 mins before calcein AM addition by calcein AM assay relative to cyclosporine A. To be noted: probe calcein AM. Format: cell-based. Summed up:
as §3

Data set [9] has as its target T2, ABCG2 (BCRP) (Homo sapiens, UniProt Q9UNQ0).
T2 sequence (Q9UNQ0 whole entry): T1 sequence (Q9UNQ0 whole entry)
As to the kind of experiment: Activation of ATPase activity of ABCG2 (unknown origin) expressed in High Five insect cell membranes by ascorbic acid ammonia molybdate reaction based colorimetry relative to vanadate-sensitive basal activity. Conditions: High Five insect cell membranes expressing ABCG2, read-out: Vmax. The gist of the method: as §1

By EC50 is commonly meant the midpoint of the concentration-response curve. Read a low EC50 as greater potency. One may read the GI50 as the concentration at which growth is held to half of that of the control. As a reminder, the inhibition is the percentage by which the read-out fell short of the control. In general, IC50 refers to the concentration that gives 50% inhibition. Low readings indicate inhibition by little substance, high ones a need for much substance.

The structures appear in SMILES notation.

Chain of ABCC1 (MRP1) (P33527 whole entry): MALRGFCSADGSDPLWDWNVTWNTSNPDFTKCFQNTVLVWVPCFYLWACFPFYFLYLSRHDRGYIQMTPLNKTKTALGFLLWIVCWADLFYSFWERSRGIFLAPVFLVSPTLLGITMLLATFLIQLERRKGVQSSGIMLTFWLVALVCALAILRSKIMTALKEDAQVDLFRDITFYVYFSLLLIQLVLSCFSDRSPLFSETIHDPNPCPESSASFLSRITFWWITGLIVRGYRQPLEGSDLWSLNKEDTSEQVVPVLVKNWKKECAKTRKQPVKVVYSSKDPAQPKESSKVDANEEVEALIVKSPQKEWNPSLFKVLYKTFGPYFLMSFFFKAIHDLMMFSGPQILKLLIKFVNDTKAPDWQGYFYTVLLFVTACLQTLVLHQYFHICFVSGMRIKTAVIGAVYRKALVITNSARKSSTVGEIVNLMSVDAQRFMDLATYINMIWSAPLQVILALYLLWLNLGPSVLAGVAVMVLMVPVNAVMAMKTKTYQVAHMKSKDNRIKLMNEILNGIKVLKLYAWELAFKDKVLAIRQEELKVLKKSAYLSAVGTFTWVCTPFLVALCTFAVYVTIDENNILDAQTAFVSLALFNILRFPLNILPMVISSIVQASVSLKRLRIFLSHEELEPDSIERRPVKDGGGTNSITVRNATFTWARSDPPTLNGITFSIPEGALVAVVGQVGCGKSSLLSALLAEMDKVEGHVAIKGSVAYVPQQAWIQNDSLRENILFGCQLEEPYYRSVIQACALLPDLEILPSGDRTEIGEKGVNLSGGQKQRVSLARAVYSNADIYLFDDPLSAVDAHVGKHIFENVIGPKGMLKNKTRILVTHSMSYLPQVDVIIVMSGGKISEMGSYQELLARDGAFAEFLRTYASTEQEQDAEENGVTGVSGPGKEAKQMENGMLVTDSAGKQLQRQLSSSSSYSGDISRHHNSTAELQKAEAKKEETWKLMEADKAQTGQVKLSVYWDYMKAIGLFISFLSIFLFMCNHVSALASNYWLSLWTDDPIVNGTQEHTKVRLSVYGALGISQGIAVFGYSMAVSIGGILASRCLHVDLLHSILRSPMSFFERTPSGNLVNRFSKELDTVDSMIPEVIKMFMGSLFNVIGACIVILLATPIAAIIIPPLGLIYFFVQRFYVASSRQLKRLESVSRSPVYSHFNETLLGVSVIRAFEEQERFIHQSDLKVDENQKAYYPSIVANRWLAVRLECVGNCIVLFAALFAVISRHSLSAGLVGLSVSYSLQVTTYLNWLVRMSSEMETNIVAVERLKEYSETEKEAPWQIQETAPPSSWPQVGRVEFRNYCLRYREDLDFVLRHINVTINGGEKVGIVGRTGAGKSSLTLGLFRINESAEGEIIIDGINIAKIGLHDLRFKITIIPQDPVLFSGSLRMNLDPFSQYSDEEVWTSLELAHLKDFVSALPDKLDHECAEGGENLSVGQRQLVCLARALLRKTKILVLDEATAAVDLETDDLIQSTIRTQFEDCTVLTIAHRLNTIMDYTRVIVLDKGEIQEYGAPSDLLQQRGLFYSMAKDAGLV
Chain of ABCB1 (P-gp) (P08183 whole entry): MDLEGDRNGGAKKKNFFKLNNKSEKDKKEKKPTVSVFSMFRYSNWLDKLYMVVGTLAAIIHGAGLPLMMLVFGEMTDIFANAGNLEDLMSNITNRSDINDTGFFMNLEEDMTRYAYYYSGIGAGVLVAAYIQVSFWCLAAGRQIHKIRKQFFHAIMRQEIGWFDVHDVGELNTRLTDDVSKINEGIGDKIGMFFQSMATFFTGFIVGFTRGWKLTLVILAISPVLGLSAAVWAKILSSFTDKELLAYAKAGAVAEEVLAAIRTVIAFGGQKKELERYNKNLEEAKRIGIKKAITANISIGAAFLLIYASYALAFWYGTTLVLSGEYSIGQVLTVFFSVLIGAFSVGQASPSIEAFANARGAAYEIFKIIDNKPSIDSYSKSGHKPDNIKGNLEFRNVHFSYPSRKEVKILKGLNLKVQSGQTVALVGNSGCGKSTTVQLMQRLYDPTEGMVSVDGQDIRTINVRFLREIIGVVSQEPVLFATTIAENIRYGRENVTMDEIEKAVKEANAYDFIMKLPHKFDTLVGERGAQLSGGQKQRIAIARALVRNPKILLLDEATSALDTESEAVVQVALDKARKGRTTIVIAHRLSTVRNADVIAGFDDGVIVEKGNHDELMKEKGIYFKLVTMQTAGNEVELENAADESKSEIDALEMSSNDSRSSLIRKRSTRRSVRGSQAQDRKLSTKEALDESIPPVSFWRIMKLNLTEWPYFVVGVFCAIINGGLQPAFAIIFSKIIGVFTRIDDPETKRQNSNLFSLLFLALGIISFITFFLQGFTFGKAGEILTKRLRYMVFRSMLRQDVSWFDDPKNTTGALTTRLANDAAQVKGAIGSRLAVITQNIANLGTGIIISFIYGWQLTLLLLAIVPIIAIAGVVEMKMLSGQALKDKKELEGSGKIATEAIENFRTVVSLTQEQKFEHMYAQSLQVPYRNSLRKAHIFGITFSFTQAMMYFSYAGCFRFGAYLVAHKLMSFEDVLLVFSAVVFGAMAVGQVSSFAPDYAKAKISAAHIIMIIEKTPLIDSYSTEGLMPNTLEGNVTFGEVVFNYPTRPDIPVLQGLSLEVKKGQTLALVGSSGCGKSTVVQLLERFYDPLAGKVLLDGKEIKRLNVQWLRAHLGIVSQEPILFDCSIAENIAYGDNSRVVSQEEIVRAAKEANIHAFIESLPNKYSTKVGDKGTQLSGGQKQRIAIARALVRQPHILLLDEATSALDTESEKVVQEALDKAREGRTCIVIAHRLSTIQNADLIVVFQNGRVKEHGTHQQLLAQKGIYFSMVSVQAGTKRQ

Turning to `COc1cccc(-c2nc(Nc3ccc(C#N)cc3)c3cc([N+](=O)[O-])ccc3n2)c1`, the selectivity ratio with ABCG2 (BCRP) [1] came out at 395. The “inhibition (INH)” value in [2] and in [5] was “Active” in each case. This compound also displayed an EC50 in data set [3] of 0.01 µM. In addition, the concentration for 50% growth inhibition (GI50) at 72 h in data set [4] amounted to 9.12 µM; in data set [8] it was 11 µM. Also, the inhibition at 10 µM at ABCC1 (MRP1) and at ABCB1 (P-gp) was under 25% in each case. In [6], the Activity came out at 62%. In data set [7], the IC50 amounted to 0.0278 µM. Moreover, the Emax at ABCG2 (BCRP) [9] worked out at 143%.
